Source: PubChem BioAssay (The Scripps Research Institute Molecular Screening Center)
TDP2 inh: human TDP2 enzyme inhibitors, primary screen, biochemical, epi absorbance, recombinant enzyme; Tyrosyl-DNA phosphodiesterase 2 (Homo sapiens), O95551; T5PNP hydrolysis, p-nitrophenol absorbance 415 nm; inhibition, % at 12.8 µM; 370,000 tested, 0.34% active;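 active means inhibition above the mean of all tested compounds plus 3 SD, set per campaign, cut at about 25% in these data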
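Read-out basis: percent inhibition. System: recombinant human TDP2. Buffer or medium: Mg2+-containing Tris-HCl buffer, pH 7.5. Repeats: single replicate. Timing: reaction 2 h, 37 °C. Benchmarks: high control without enzyme, low control DMSO plus TDP2. Probe or stimulus: 5 mM T5PNP. Doses: 12.8 µM only. Measured by: epi absorbance of p-nitrophenol freed from T5PNP by hydrolysis.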
UHRF1 MBD2 ctr: UHRF1 methylated DNA binding inhibitors, primary screen, counter-screen for MBD2 inhibitor project, biochemical, TR-FRET, human UHRF1, single concentration | E3 ubiquitin-protein ligase UHRF1 (Homo sapiens), Q96T88 | UHRF1 binding to methylated oligo | inhibition, % at 4.4 µM | 370,000 tested, 0.75% active | AID 687016, 2013; in the data active means inhibition above about 21%;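 further: UHRF1 SRA domain binding a hemimethylated CpG hairpin DNA probe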
MBD2 DNA inh: inhibitors of MBD2 binding to methylated DNA, primary screen, biochemical, TR-FRET, DNA-binding domain, human | Methyl-CpG-binding domain protein 2 (Homo sapiens), Q9UBB5 | MBD2 binding to methylated oligonucleotide | inhibition, % at 4.4 µM | 370,000 tested, 0.31% active | AID 686964, 2013; in the data active means inhibition above about 13%
Target sequence (Q9UBB5 whole entry, looked up, the tested form may be a part): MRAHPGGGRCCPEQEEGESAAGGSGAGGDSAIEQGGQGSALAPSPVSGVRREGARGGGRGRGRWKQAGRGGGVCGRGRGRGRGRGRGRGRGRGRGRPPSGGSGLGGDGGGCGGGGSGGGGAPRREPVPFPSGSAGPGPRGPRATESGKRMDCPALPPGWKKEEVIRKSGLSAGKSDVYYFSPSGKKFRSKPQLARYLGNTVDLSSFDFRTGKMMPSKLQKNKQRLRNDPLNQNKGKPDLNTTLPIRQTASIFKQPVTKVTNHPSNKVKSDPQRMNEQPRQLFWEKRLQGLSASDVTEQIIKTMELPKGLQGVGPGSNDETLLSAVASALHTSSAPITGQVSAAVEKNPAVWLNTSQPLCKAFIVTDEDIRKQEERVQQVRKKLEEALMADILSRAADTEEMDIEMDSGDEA
LEDGF integ inh: blockers of LEDGF/p75-dependent integrase strand transfer – biochemical, TR-FRET, high throughput, primary screen | HIV-1 integrase (with human LEDGF/p75) | 370,000 tested, 0.64% active | TR-FRET IN-LEDGF/p75 DNA integration, Eu/Cy5 | inhibition, % at 3.7 µM | AID 743269, 2014;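 active means inhibition above the screen-wide mean plus 3 SD, cut at about 13% in these data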;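 further: signal is the Cy5 over europium emission ratio at 671 and 618 nm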
TDP2 inh conf: human TDP2 enzyme inhibitors, retest, confirmation, biochemical, epi absorbance, recombinant enzyme; shares compounds with TDP2 inh; absorbance read-out; inhibition, % at 12.8 µM; 1,100 tested, 22% active; AID 743263, 2014; in the data active means inhibition above about 25%
Of the large screens only hits and unclear results are named; the others gave an inactive call (follow-up assays come after a bar, where shown); ! = not confirmed by another sample. The list is not random: actives were taken first. Their share in the collection is about 1.6%.

Cc1c(NC(=O)CN2CC(C)OC(C)C2)c(=O)n(-c2ccccc2)n1C (stereo not drawn)	TDP2 inh 29! | TDP2 inh conf inactive
O=C(NC1CCCC1)C1CCN(C(=O)c2cc(Cl)ccc2Cl)CC1	TDP2 inh 26 | TDP2 inh conf inactive
COC(=O)[C@]12C[C@H](CC(=O)NCc3cccs3)C(=O)N(Cc3ccccc3)C1=C[C@H](C(C)C)O[C@@H]2C1CC1	none
COc1cc(/C=C/C(=O)OCC(=O)Nc2cc(C)on2)ccc1OCC#N	TDP2 inh 26 | TDP2 inh conf inactive
Cc1nc2scc(C)n2c(=O)c1S(=O)(=O)NCc1ccc(F)cc1	TDP2 inh 25 | TDP2 inh conf inactive
CCc1ccccc1NC(=O)C1CCC(=O)N(c2ccc(OC)cc2)C1c1ccc(OC)cc1 (stereo not drawn)	none
COc1ccc(OC)c(C2C(C(=O)Nc3ccccc3OC)=C(C)Nc3nc(CCCO)nn32)c1 (stereo not drawn)	none
O=C(Cc1nnc(NC(=O)c2ccccc2)s1)N/N=C/c1cccc(O)c1	none
O=S(=O)(c1ccc(-c2ccon2)s1)N1CCCC1	TDP2 inh 26 | TDP2 inh conf inactive
COc1ccc(-c2noc(C3CCCN(C(=O)Nc4ccc(Cl)cc4)C3)n2)cc1 (stereo not drawn)	none
COCCSc1ncccc1-c1nc2ccccc2[nH]1	none
C#CCOCCOCCOCCNc1nc(N2CCN(C(=O)[C@H](CCCCN)n3cc([C@@H](N)CC(C)C)nn3)CC2)nc(N2CCN(C(=O)[C@H](Cc3cc4ccccc4[nH]3)n3cc([C@@H](N)CC(C)C)nn3)CC2)n1	none
CCOc1ccc2[nH]c3c(NCCO)ncnc3c2c1	TDP2 inh 27 | TDP2 inh conf inactive
Oc1ccc(C2=NNC(c3ccc(O)cc3)=NN2)cc1	TDP2 inh 28 | TDP2 inh conf inactive
CC(OC(=O)c1n[nH]c2ccccc12)C(=O)NC1CCCCC1C (stereo not drawn)	none
CCCC(=O)Nc1cc(OC)c(NC(=S)Nc2ccc(CC)cc2)cc1OC	TDP2 inh 26 | TDP2 inh conf inactive
Cc1ccc(C(=O)N/N=C/c2ccc(-c3ccc(Br)cc3[N+](=O)[O-])o2)o1	TDP2 inh 27 | TDP2 inh conf inactive
CCN(CC)CCNc1ncnc2c1sc1nc(N3CCOCC3)c3c(c12)CCCC3	none
CC1(C(=O)OCC(=O)Nc2cccc(S(=O)(=O)NC3=NCCCCC3)c2)CC1(Cl)Cl (stereo not drawn)	TDP2 inh 27 | TDP2 inh conf inactive
O=S1(=O)C=CCN1Cc1cn(Cc2ccc(C(F)(F)F)cc2)nn1	none
COc1ccc(S[C@]2(C(=O)N3CCOCC3)CC(=O)N(c3ccc(C#N)cc3)[C@@H]2c2ccc(OC)cc2)cc1	none
O=C(Nc1c(-c2ccc3c(c2)OCO3)[nH][nH]c1=O)c1ccc2c(c1)OCO2	TDP2 inh 48 | TDP2 inh conf 67
Cc1nc(NC(=S)Nc2ccccc2)sc1C	none
Clc1ccc2nc(CNc3nc(N4CCOCC4)nc4c3ncn4-c3ccsc3)[nH]c2c1	none
COc1cccc(C(C[N+](=O)[O-])c2c(C)[nH]n(-c3ccccc3)c2=O)c1 (stereo not drawn)	TDP2 inh 28 | TDP2 inh conf inactive
Cc1ccccc1-n1ncc2c1CC(C)(C)CC2NC(=O)CCn1cncn1 (stereo not drawn)	TDP2 inh 82 | TDP2 inh conf inactive
c1cncc(CSc2nnc3ccc(-c4ccco4)nn23)c1	TDP2 inh 28 | TDP2 inh conf inactive
O=C(NC1(O)C(=O)c2ccccc2C1=O)c1c(Cl)cccc1Cl	TDP2 inh 71 | TDP2 inh conf 79
COc1ccc(N/N=C(\C#N)C(N)=O)cc1	none
Cc1occc1-c1nnc(SCC(=O)NCCc2ccccc2)n1Cc1ccccc1	none
Nc1ccc(C(=O)O)cc1[N+](=O)[O-]	none
Cc1cccc(C)c1NC(=O)Cn1nnc(-c2ccncc2)n1	none
COC(=O)[C@]12C[C@H](CC(=O)N3CCN(C(=O)c4ccco4)CC3)C(=O)N(Cc3ccc(Cl)cc3Cl)C1=C[C@H](COCc1ccccc1)O[C@@H]2C	none
Cc1ccccc1NCC(=O)N/N=C/c1ccc[nH]1	none
COc1ccc(Cc2nc3ccc(C(=O)N4CCCCC4CCO)cc3o2)cc1 (stereo not drawn)	TDP2 inh 25 | TDP2 inh conf inactive
O=C(O)CCCNc1cc(N2CCN(C(=O)c3ccco3)CC2)c2noc3c2c1C(=O)c1ccccc1-3	TDP2 inh 30 | TDP2 inh conf 27
COC(=O)C1=C(C)N(Cc2ccc(Br)cc2)C(=S)NC1c1cccc(Br)c1 (stereo not drawn)	none
Cc1ccccc1NC(=O)c1ccccc1NC(=O)c1cccs1	TDP2 inh 27 | TDP2 inh conf inactive
COc1cccc(-c2cc3nc(C)c(C)c(N4CCN(Cc5ccco5)CC4)n3n2)c1	none
CCOC(=O)[C@]12CCCC=C1N(Cc1ccc(OC)cc1)C(=O)[C@@H]2CC(=O)N1CCCCC1	none
CC(=O)O[C@H]1[C@H](OC(C)=O)C[C@]2(OC(C)=O)C[C@H]1OC2=O	none
COc1cccc(NC(=O)N2CCCC2C(=O)NC23CC4CC(CC(C4)C2)C3)c1 (stereo not drawn)	TDP2 inh 33 | TDP2 inh conf inactive
COc1ccccc1N1CCN(C(=O)CNC(=O)Cn2cnc3sc(C)c(C)c3c2=O)CC1	none
O=S1(=O)C=CCN1Cc1cn(Cc2ccc(Cl)cc2)nn1	none
COC(=O)c1cc(NC(=O)c2cc3ccccc3o2)cc(C(=O)OC)c1	TDP2 inh 26 | TDP2 inh conf inactive
O=C(CSc1nnc(-c2ccccc2Br)o1)N1CCOCC1	none
CCN(CC)CC(O)COc1ccc2c(c1)OCO2 (stereo not drawn)	none
COC(=O)c1ccc(C2C(C#N)=C(N)Oc3cc(N)ccc32)cc1 (stereo not drawn)	none
Cc1ccc([N+](=O)[O-])cc1S(=O)(=O)NCC1COc2ccccc2O1 (stereo not drawn)	TDP2 inh 45 | TDP2 inh conf inactive
O=C(O)COCC(=O)Nc1cc(C(F)(F)F)cc(C(F)(F)F)c1	TDP2 inh 26 | TDP2 inh conf inactive
Nc1cc(S(=O)(=O)O)cc([N+](=O)[O-])c1O	TDP2 inh 50, UHRF1 MBD2 ctr 81, LEDGF integ inh 44 | TDP2 inh conf inactive
CCN(CC)C(=O)CC[C@H]1CC[C@]2(CCCN(C3CCCCC3)C2)O1	none
COC(=O)[C@]12C[C@H](CC(=O)NCc3ccccc3)C(=O)N(Cc3ccc(Cl)cc3Cl)C1=C[C@H](C(C)C)O[C@@H]2C1CC1	none
Cc1ccc(-n2ncc3c2CC(C)(C)CC3NC(=O)CCn2cncn2)cc1 (stereo not drawn)	none
CNC(=O)Cn1ncc2c(C)n(Cc3ccc(C)cc3)c(C)c2c1=O	none
O=C(O)CN1C(=O)CSC1=S	TDP2 inh 27 | TDP2 inh conf inactive
CCOc1cccc(=O)c2c(C)n(Cc3ccccc3)c(C)c12	none
N#CCCCc1cn(-c2ccc(-c3noc4c3C(=O)N(CC(=O)N3CCOCC3)CC4)cc2)nn1	none
Cc1ccc(C(=O)C2CCN(CC(=O)N3CCOCC3)CC2)cc1	none
O=C1Nc2ccccc2C1=O	none
